From ChEMBL document CHEMBL4334463, “Free Ligand 1D NMR Conformational Signatures To Enhance Structure Based Drug Design of a Mcl-1 Inhibitor (AZD5991) and Other Synthetic Macrocycles” (J Med Chem, 2019)
pIC50, pKd, pKi: −log10 of the molar value.

Key:
[1] = Lipophilicity, logD of the compound at pH 7.4; assay type: physicochemical; conditions: buffer
Outline: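 Shake-flask partitioning to determine logD, with the aqueous phase at pH 7.4.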

[2] = target: T1, Induced myeloid leukemia cell differentiation protein Mcl-1 (Homo sapiens, UniProt Q07820); assay: Inhibition of Mcl1 (unknown origin) by TR-FRET assay
Target sequence in this assay (Q07820 whole entry): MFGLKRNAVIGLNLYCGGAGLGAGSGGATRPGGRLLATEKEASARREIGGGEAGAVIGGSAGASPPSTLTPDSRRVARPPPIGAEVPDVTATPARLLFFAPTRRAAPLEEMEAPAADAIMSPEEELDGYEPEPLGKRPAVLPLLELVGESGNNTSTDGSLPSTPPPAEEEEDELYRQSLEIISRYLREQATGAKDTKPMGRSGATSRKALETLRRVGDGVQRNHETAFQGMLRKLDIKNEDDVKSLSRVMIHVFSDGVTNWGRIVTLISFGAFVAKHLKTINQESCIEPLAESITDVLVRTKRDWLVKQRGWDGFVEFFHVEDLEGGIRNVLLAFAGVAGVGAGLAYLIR

[3] = target: T2, B-cell lymphoma 6 protein (Homo sapiens, UniProt P41182)
[4] = target: T1, Induced myeloid leukemia cell differentiation protein Mcl-1; assay: Binding affinity to Mcl-1 (unknown origin) by SPR assay
Target sequence in this assay (Q07820 whole entry, looked up): as the sequence (Q07820 whole entry) above

[5] = target: T1, Induced myeloid leukemia cell differentiation protein Mcl-1
Target sequence in this assay (Q07820 whole entry): as above

[6] = target: T2, B-cell lymphoma 6 protein; assay: Inhibition of Bcl6 (unknown origin) by TR-FRET assay

| logD [1] | pKi [2] | Structure (SMILES) | also measured |
| --- | --- | --- | --- |
| 4.3 | 6.81 | CN1CCCN[C@@H](Cc2ccc(Cl)cc2)CC(=O)N[C@H]2CCc3ccccc3N(CC(=O)N[C@H](Cc3ccc(Cl)c(Cl)c3)CC1=O)C2=O |  |
| 4.2 |  | Cc1cc(CSCc2nn(C)c(C)c2-c2cccc3c(CCCOc4cccc5ccccc45)c(C(=O)O)[nH]c23)nn1C |  |
|  | 6.52 | CC1CCN[C@@H](Cc2ccc(Cl)cc2)CC(=O)N[C@H]2CCc3ccccc3N(CC(=O)N[C@H](Cc3ccc(Cl)c(Cl)c3)CC(=O)N1C)C2=O (stereo in doubt; 12) |  |
| 2.2 |  | N#Cc1cnn2c3cc(nc12)N1C[C@H](C[C@H]1CO)OC/C=C/COc1cc(cc2c1NC(=O)CC2)N3 | T1/2 [3]: 2 min |
| 3.6 | 6.54 | Cc1nn(C)c(C)c1-c1cccc2c(CCCOc3cccc4ccccc34)c(C(=O)O)[nH]c12 | pKd [4]: 6.32 |
|  | 6.13 | C[C@@H]1CCN(C)C(=O)C[C@@H](Cc2ccc(Cl)c(Cl)c2)NC(=O)CN2C(=O)[C@H](CCc3ccccc32)NC(=O)C[C@H](Cc2ccc(Cl)cc2)N1 |  |
|  | 5.30 | CC1CCN[C@@H](Cc2ccc(Cl)cc2)CC(=O)N[C@H]2CCc3ccccc3N(CC(=O)N[C@H](Cc3ccc(Cl)c(Cl)c3)CC(=O)N1C)C2=O (stereo in doubt; 11) |  |
| 4.1 |  | CN1CCCN[C@@H](Cc2ccc(S(C)(=O)=O)cc2)CC(=O)N[C@H]2CCc3ccccc3N(CC(=O)N[C@H](Cc3ccc(Cl)c(CCc4ccccc4)c3)CC1=O)C2=O | T1/2 [5]: 0.3 min |
|  | 7.32 | C[C@H]1CCN(C)C(=O)C[C@@H](Cc2ccc(Cl)c(Cl)c2)NC(=O)CN2C(=O)[C@H](CCc3ccccc32)NC(=O)C[C@H](Cc2ccc(Cl)cc2)N1 |  |
| -0.4 |  | N#Cc1cnn2c(Nc3ccc4c(c3)CCC(=O)N4)cc(N3CCC[C@H]3CC(=O)O)nc12 |  |
| 4 |  | C[C@@H]1CCCCN(C)c2cc(n3ncc(C#N)c3n2)Nc2cc3c(c(c2)O1)N(C)C(=O)CC3 | pIC50 [6]: 7.60 |
| 2.3 |  | N#Cc1cnn2c(Nc3ccc4c(c3)CCC(=O)N4)cc(N3CCC[C@H]3CO)nc12 |  |
| 2.4 |  | N#Cc1cnn2c3cc(nc12)N1CC[C@@H](C1)OC/C=C/COc1cc(cc2c1NC(=O)CC2)N3 |  |
| 3.6 |  | CN1CCCCCOc2cc(cc3c2N(C)C(=O)CC3)Nc2cc1nc1c(C#N)cnn21 | pIC50 [6]: 6.72 |
| 3.8 | 5.70 | CNC(=O)C[C@@H](Cc1ccc(Cl)c(Cl)c1)NC(=O)CN1C(=O)[C@@H](NC(=O)C[C@@H](N)Cc2ccc(Cl)cc2)CCc2ccccc21 |  |
| 3.7 | 5.28 | O=C1C[C@@H](Cc2ccc(Cl)c(Cl)c2)NC(=O)CN2C(=O)[C@H](CCc3ccccc32)NC(=O)C[C@H](Cc2ccc(Cl)cc2)NCCCN1 |  |
